This note sets out measurements from ChEMBL document CHEMBL1641390, “Structure and cytotoxicity of diterpenoids from Isodon eriocalyx” (J Nat Prod, 2010).

Broadly, the IC50 is the concentration at which inhibition is half-maximal.

Some results are limits rather than exact numbers.

Holding throughout (type): functional, cell-based
The subject of assay [1] is HT-29. Kind of assay: Cytotoxicity against human HT-29 cells after 72 hrs by sulforhodamine B assay. Conditions: HT-29, 72 h. In a few lines:
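Cells plated 24 h, then exposed to five concentrations in duplicate for 72 h at 37 °C, 5% CO2. Saline vehicle control. TCA-fixed, SRB-stained, dye solubilized in 10 mM Tris, A510 read. Inhibition relative to control, expressed as IC50.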
Background: In SRB staining, fixed cells bind dye roughly in proportion to their protein.

The test system of assay [2] is Bel-7402. Nature of the assay: Cytotoxicity against human Bel7402 cells after 72 hrs by sulforhodamine B assay. Conditions: Bel-7402, 72 h. In a few lines: (§1)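 HT-29 and SK-OV-3 (ATCC) grown in McCoy's 5a, BEL-7402 (Shanghai Cell Bank) in RPMI 1640, all with 10% FBS. Cells plated 24 h, then exposed to five concentrations in duplicate for 72 h at 37 °C, 5% CO2. Saline vehicle control. TCA-fixed, SRB-stained, dye solubilized in 10 mM Tris, A510 read. Inhibition relative to control, expressed as IC50.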

Assay [3] deals with SK-OV-3. Kind of assay: Cytotoxicity against human SKOV3 cells after 72 hrs by sulforhodamine B assay. Conditions: SK-OV-3, 72 h. In a few lines: as §1

With `C=C(C=O)[C@@H]1CC[C@@H]2[C@@H](C1)C(=O)[C@@H](O)[C@@H]1[C@](C)(COC(C)=O)[C@@H](OC(C)=O)C[C@H](O)[C@@]21C`, the concentration for half-maximal inhibition (IC50) was over 10 µM in assay [1], over 10 µM in assay [2] and 5.1 µM in assay [3].

Turning to `C=C(C=O)[C@@H]1CC[C@@H]2[C@@H](C1)C(=O)[C@@H](O)[C@@H]1C(C)(C)[C@H](O)CC[C@@]21C`, the figures for the IC50 in assay [1], in assay [2] and in assay [3] were 8.1 µM, over 10 µM and 7.3 µM, respectively.

Turning to `C=C(C=O)[C@@H]1CC[C@@H]2[C@@H](C1)C(=O)[C@@H](O)[C@@H]1[C@](C)(COC(C)=O)[C@@H](OC(C)=O)CC[C@]12C`, the 50% inhibitory concentration (IC50) in assay [1], in assay [2] and in assay [3] was over 10 µM in each case.

For `C=C1C(=O)[C@@]23C[C@H]1C[C@H]1OC(O)[C@@H]4[C@](C)(COC(C)=O)[C@H](OC(C)=O)C[C@@H](OC2=O)[C@@]4(CO)[C@H]13` (stereo partly drawn), the IC50 in assay [1], in assay [2] and in assay [3] was over 10 µM each time.

For the compound `COc1cccc2c1C(=O)c1c(O)c3c(c(O)c1C2=O)C[C@@](O)(C(=O)CO)C[C@@H]3O[C@H]1C[C@H](N)[C@H](O)[C@H](C)O1` [DOXORUBICIN], the IC50 stood at 0.067 µM in assay [2] and 0.17 µM in assay [3].

Take `C=C1C(=O)[C@]23C[C@H]1CC[C@H]2[C@@]12CO[C@@]3(O)[C@@H](O)[C@@H]1C(C)(C)CC[C@@H]2OC(C)=O` [EFFUSANIN B]: the IC50 came to 4.1 µM in assay [1], 7.3 µM in assay [2] and 2.1 µM in assay [3].

Turning to `C=C1C(=O)[C@]23C[C@H]1CC[C@H]2[C@@]12CO[C@]3(O)[C@@H](O)[C@@H]1[C@](C)(COC(C)=O)CC[C@@H]2OC(C)=O` [EFFUSANIN D], the IC50 in assay [1] was 5.9 µM; in assay [2] it was over 10 µM; in assay [3], 9.1 µM.

In the case of `C=C(C=O)[C@@H]1CCC2=C(C1)C(=O)[C@@H](O)[C@@H]1C(C)(C)[C@H](O)CC[C@@]21C` [ERIOCASIN B], the concentration for half-maximal inhibition (IC50) in assay [1], in assay [2] and in assay [3] was over 10 µM in each case.

For `C=C(C=O)[C@@H]1CC[C@@H]2[C@@H](C1)C(=O)[C@@H](O)[C@@H]1[C@](C)(COC(C)=O)[C@@H](O)CC[C@]12C` [ERIOCASIN C], the half-inhibitory concentration (IC50) in assay [1], in assay [2] and in assay [3] was over 10 µM throughout.

Take `C=C(C=O)[C@@H]1CC[C@@H]2[C@@H](C1)C(=O)[C@@H](O)[C@@H]1[C@](C)(COC(C)=O)CC[C@H](O)[C@@]21C` [ERIOCASIN D]: the results for the IC50 in assay [1], in assay [2] and in assay [3] were over 10 µM, over 10 µM and 5.7 µM, respectively.

Regarding `C=C(CO)[C@@H]1C[C@@H](OC(C)=O)[C@@H]2[C@@H](C1)C(=O)[C@@H](O)[C@@H]1C(C)(C)CCC[C@@]21C` [ERIOCASIN E], the IC50 in assay [1], in assay [2] and in assay [3] was over 10 µM each time.

Regarding `C=C1[C@H]2C[C@@H](O)C3(C(=O)C[C@@H]4[C@](C)(COC(C)=O)CCC[C@@]4(C)[C@@H]3C2)[C@@H]1O` [ERIOCATISIN A], the 50% inhibitory concentration (IC50) in assay [1], in assay [2] and in assay [3] was over 10 µM throughout.

Take `C=C1C(=O)[C@@]23[C@H](O)C[C@@H]4C(C)(C)CC[C@H](O)[C@@]4(COC(C)=O)[C@@H]2CC[C@@H]1[C@H]3O` [HENRYIN]: the half-inhibitory concentration (IC50) in assay [1] is 6 µM; in assay [2] it was over 10 µM; in assay [3], 5.9 µM.

Turning to `C=C1C(=O)[C@@]23[C@@H]4C[C@@H]5C(C)(C)CC[C@H](O)[C@@]5(C(OC)O4)[C@@H]2CC[C@@H]1[C@H]3O` (stereo partly drawn) [KAMEBACETAL A], the figures for the IC50 in assay [1], in assay [2] and in assay [3] were 9.8 µM, over 10 µM and 4.7 µM, respectively.

As to `C=C1C(=O)[C@]23C[C@H]1CC[C@H]2[C@]12CCC[C@@](C)(COC(C)=O)[C@H]1[C@H](O)[C@]3(O)OC2` [LONGIKAURIN C], the IC50 is 2.1 µM in assay [1], 2.9 µM in assay [2] and 3.3 µM in assay [3].

Turning to `C=C1C(=O)[C@]23C[C@H]1CC[C@H]2[C@]12CC[C@H](OC(C)=O)[C@@](C)(COC(C)=O)[C@H]1[C@H](O)[C@]3(O)OC2` [MAOECRYSTAL J], the half-maximal inhibitory concentration (IC50) in assay [1] is 4.2 µM; in assay [2], over 10 µM; in assay [3], 9.8 µM.

Consider `CC(=O)OC[C@]1(C)C(OC(C)=O)CC[C@]23CO[C@@](O)(C[C@@H]21)[C@]12C(=O)C4(CCC45C(=O)[C@]46[C@H](O)[C@H]5CC[C@H]4[C@]45CCC(OC(C)=O)[C@@](C)(COC(C)=O)[C@H]4C[C@]6(O)OC5)[C@H](CC[C@@H]31)[C@H]2O` (stereo partly drawn) [MAOECRYSTAL M], for which the IC50 in assay [1] was over 10 µM; in assay [2] it was 6 µM; in assay [3], 7 µM.

With `C=C1C(=O)[C@]23C[C@H]1CC[C@H]2[C@@]12CO[C@@]3(O)[C@@H](OC(C)=O)[C@@H]1[C@@](C)(COC(C)=O)CC[C@H]2OC(C)=O` [MAOECRYSTAL R], the IC50 amounted to 2.4 µM in assay [1], 4 µM in assay [2] and 3 µM in assay [3].

Turning to `C=C1C(=O)[C@@]23C[C@H]1C[C@H]1O[C@H](O)[C@@H]4[C@](C)(COC(C)=O)CC[C@@H](OC2=O)[C@@]4(CO)[C@H]13` [MAOESIN A], the IC50 in assay [1], in assay [2] and in assay [3] was over 10 µM each time.

`C=C1C(=O)[C@]23C[C@H]1C[C@@H](O)[C@H]2[C@]12CC[C@H](OC(C)=O)[C@@](C)(COC(C)=O)[C@H]1[C@H](O)[C@]3(O)OC2` [MAOESIN C]: the half-maximal inhibitory concentration (IC50) in assay [1], in assay [2] and in assay [3] was over 10 µM each time.

In the case of `C=C1C(=O)[C@]23C[C@H]1C=C[C@H]2[C@]12CC[C@H](OC(C)=O)[C@@](C)(COC(C)=O)[C@H]1[C@H](O)[C@]3(O)OC2` [MAOESIN D], the IC50 in assay [1] was 7.3 µM; in assay [2], over 10 µM; in assay [3], over 10 µM.

Take `C=C1C(O)[C@]23C[C@H]1CC[C@H]2[C@@]1(C)[C@H]([C@H](OC(C)=O)C3=O)[C@](C)(COC(C)=O)CC[C@@H]1O` (stereo partly drawn) [MAOESIN E]: the half-maximal inhibitory concentration (IC50) in assay [1], in assay [2] and in assay [3] was over 10 µM each time.

With `C=C1C(OC(C)=O)[C@]23C[C@H]1CC[C@H]2[C@@]1(CC[C@H](OC(C)=O)[C@@](C)(COC(C)=O)[C@H]1C=O)COC3=O` (stereo partly drawn) [MAOESIN F], the IC50 in assay [1], in assay [2] and in assay [3] was over 10 µM throughout.
